Experiments:
Rattus norvegicus [1] = organism: Rattus norvegicus; assay: Antisecretory activity in rat pylorus ligation-induced ulcer model determined by ratio of free acidity inhibition in drug treated to untreated control; assay type: functional
Procedure, shortened: (§1)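 Sprague Dawley rats (130-150 g) fasted 24 h with water ad libitum; pylorus ligated through a midline incision under ether anesthesia. Dosing oral, 1 h before ligation. Gastric juice free and total acidity titrated against 0.01 N NaOH, with Topfer's reagent and phenolphthalein as indicators. Values expressed as ratio of percent inhibition, treated vs control group.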

Rattus norvegicus [2] = organism: Rattus norvegicus; assay: Antisecretory activity in rat pylorus ligation-induced ulcer model determined by ratio of total acidity inhibition in drug treated to untreated control; assay type: functional; procedure, shortened: as §1
Rattus norvegicus [3] = organism: Rattus norvegicus; assay: Inhibition of gastric H+/K(+)-ATPase activity in Sprague-Dawley rat microsomal vesicles at 10 umol; assay type: microsomes; settings: Stomach, Microsome
Procedure, shortened: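 Rat gastric microsomes were prepared by density gradient and differential centrifugation. The medium held 40 mM Tris-HCl pH 7.4, 2 mM MgCl2, 10 mM KCl (water for blank) and […] vesicular protein. Compound was preincubated 30 min at 37 °C. Tris-ATP at 0.3, 1.0 or 3 mM was then added for 20 min and stopped with chilled 10% TCA. Released Pi was read at 530 nm; % inhibition vs control.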

COC(=O)[C@@H]1CCCN1C(=O)c1ccccc1
Activity (Rattus norvegicus [1]): 0.9 | Activity (Rattus norvegicus [2]): 1.14 | inhibition (Rattus norvegicus [3]): 91%

O=C(O)[C@@H]1CCC(=O)N1Cc1ccccc1Cc1ccccc1
Activity (Rattus norvegicus [1]): 0.48 | Activity (Rattus norvegicus [2]): 0.33 | inhibition (Rattus norvegicus [3]): 71%

O=C(O)[C@H]1CCC(=O)N1Cc1ccccc1
Activity (Rattus norvegicus [1]): 0.46 | Activity (Rattus norvegicus [2]): 0.51 | inhibition (Rattus norvegicus [3]): 55%

CCOC(=O)N1CCC[C@H]1C(=O)OC
Activity (Rattus norvegicus [1]): 0.59 | Activity (Rattus norvegicus [2]): 0.64 | inhibition (Rattus norvegicus [3]): 68%

CC(C)(C)OC(=O)N[C@@H](CO)C(=O)O
Activity (Rattus norvegicus [1]): 0.71 | Activity (Rattus norvegicus [2]): 0.72 | inhibition (Rattus norvegicus [3]): 34%

CC(C)(C)OC(=O)[C@@H]1CCC(=O)N1Cc1ccccc1
Activity (Rattus norvegicus [1]): 0.34 | Activity (Rattus norvegicus [2]): 0.52 | inhibition (Rattus norvegicus [3]): 92%

CCOC(=O)[C@@H](NC(=O)OCc1ccccc1)C(O)/C=C/c1ccccc1 (stereo not given in full)
Activity (Rattus norvegicus [1]): 0.93 | Activity (Rattus norvegicus [2]): 0.98 | inhibition (Rattus norvegicus [3]): 65%

Cc1ccccc1CN1C(=O)CC[C@H]1C(=O)OC(C)(C)C
Activity (Rattus norvegicus [1]): 0.63 | Activity (Rattus norvegicus [2]): 0.62 | inhibition (Rattus norvegicus [3]): 68%

COC(=O)[C@@H]1CCCN1C(=O)Cc1ccc(OC)cc1
Activity (Rattus norvegicus [1]): 0.81 | Activity (Rattus norvegicus [2]): 0.86 | inhibition (Rattus norvegicus [3]): 52%

O=C(N[C@@H](COCc1ccccc1)C(=O)O)OCc1ccccc1
Activity (Rattus norvegicus [1]): 0.48 | Activity (Rattus norvegicus [2]): 0.5 | inhibition (Rattus norvegicus [3]): 59%

O=C(N[C@H](CO)C(=O)O)OCc1ccccc1
Activity (Rattus norvegicus [1]): 0.36 | Activity (Rattus norvegicus [2]): 0.49 | inhibition (Rattus norvegicus [3]): 46%

O=C(O)[C@@H]1CCC(=O)N1Cc1ccccc1
Activity (Rattus norvegicus [1]): 0.86 | Activity (Rattus norvegicus [2]): 0.93 | inhibition (Rattus norvegicus [3]): 44%

CC(C)(C)OC(=O)[C@@H]1CCC(=O)N1Cc1ccccc1Cl
Activity (Rattus norvegicus [1]): 0.17 | Activity (Rattus norvegicus [2]): 0.27 | inhibition (Rattus norvegicus [3]): 88%

Cc1ccccc1CN1C(=O)CC[C@H]1C(=O)O
Activity (Rattus norvegicus [1]): 0.92 | Activity (Rattus norvegicus [2]): 0.89 | inhibition (Rattus norvegicus [3]): 46%

O=C(O)[C@@H]1CCCN1C(=O)/C=C/c1ccccc1
Activity (Rattus norvegicus [1]): 0.65 | Activity (Rattus norvegicus [2]): 0.76 | inhibition (Rattus norvegicus [3]): 58%
